Assay results taken from ChEMBL document CHEMBL1134691, “3-Phenyl-5-acyloxymethyl-2H,5H-furan-2-ones: synthesis and biological activity of a novel group of potential antifungal drugs” (2001).
In brackets after ≈: the same amount, converted by molar mass.

What was measured:
[1] = Inhibition of Trichophyton mentagrophytes 445 growth for 120 hours in vitro.; type: functional, Arthroderma benhamiae; conditions: Trichophyton benhamiae, 120 h; read-out: MIC
How it was run: (§1)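 Dermatophyte grown in MOPS-buffered (0.165 M, pH 7.0) RPMI 1640 containing L-glutamine, in an M27-A microdilution format. Inoculum 5 × 10^3 cfu/mL final. Compounds from DMSO stocks (≤2% final), 2-fold dilutions 1000–0.24 µmol/L. Incubated at 35 °C, growth judged visually at 72 and 120 h. MIC endpoint is 80% inhibition relative to control; measured twice in duplicate.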

[2] = tested on: Aspergillus fumigatus; test: Inhibition of Aspergillus fumigatus 231 growth for 24 hours in vitro.; type: functional; conditions: Aspergillus fumigatus, 24 h; read-out: MIC
How it was run: (§2)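 Filamentous isolates tested by microdilution per NCCLS M27-A in RPMI 1640 plus L-glutamine, buffered with 0.165 M MOPS to pH 7.0. Final inoculum 5 × 10^3 cfu/mL. Compounds in DMSO (final ≤2%), 2-fold series over 1000–0.24 µmol/L. Plates held at 35 °C and read visually after 24 and 48 h. MIC taken as 80% inhibition of control growth; determined twice in duplicate.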

[3] = tested on: Candida tropicalis; test: Inhibition of Candida tropicalis 156 growth for 24 hours in vitro.; type: functional; conditions: Candida tropicalis, 24 h; read-out: MIC
How it was run: (§3)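 NCCLS M27-A broth microdilution in RPMI 1640 with L-glutamine and 0.165 M MOPS, pH 7.0. Isolates kept on Sabouraud dextrose agar. Inoculum 5 × 10^3 cfu/mL final. Compounds were diluted in DMSO (≤2% final) and tested in 2-fold dilutions of 1000–0.24 µmol/L. Incubation at 35 °C, OD540 read at 24 and 48 h. MIC = 80% growth inhibition versus control; assays run twice in duplicate.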

[4] = tested on: Trichosporon beigelii; test: Inhibition of Trichosporon beigelli 1188 for 24 hours in vitro.; type: functional; conditions: Trichosporon beigelii, 24 h; read-out: MIC
How it was run: (§4)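 Microdilution following NCCLS M27-A. Medium: RPMI 1640 with L-glutamine, 0.165 M MOPS, pH 7.0. Final inoculum 5 × 10^3 cfu/mL. Compounds dissolved in DMSO, final ≤2%, serially halved from 1000 to 0.24 µmol/L. Incubated at 35 °C and read at 24 and 48 h. MIC defined as 80% inhibition of control growth; run twice in duplicate.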

[5] = tested on: Nakaseomyces glabratus; test: Inhibition of Candida glabrata 20/I growth for 48 hours in vitro.; type: functional; conditions: Nakaseomyces glabratus, 48 h; read-out: MIC; how it was run: as §3
[6] = tested on: Candida albicans; test: Inhibition of Candida albicans ATCC 44859 growth for 24 hours in vitro.; type: functional; conditions: Candida albicans, ATCC 44859, 24 h; read-out: MIC; how it was run: as §3
[7] = Inhibition of Trichophyton mentagrophytes 445 growth for 72 hours in vitro.; type: functional, Arthroderma benhamiae; conditions: Trichophyton benhamiae, 72 h; read-out: MIC; how it was run: as §1
[8] = tested on: Pichia kudriavzevii; test: Inhibition of Candida krusei E28 growth for 24 hours in vitro.; type: functional; conditions: Pichia kudriavzevii, 24 h; read-out: MIC; how it was run: as §3
[9] = tested on: Aspergillus fumigatus; test: Inhibition of Aspergillus fumigatus 231 growth for 48 hours in vitro.; type: functional; conditions: Aspergillus fumigatus, 48 h; read-out: MIC; how it was run: as §2
[10] = tested on: Candida albicans; test: Inhibition of Candida albicans ATCC 44859 growth for 48 hours in vitro.; type: functional; conditions: Candida albicans, ATCC 44859, 48 h; read-out: MIC; how it was run: as §3
[11] = tested on: Lichtheimia corymbifera; test: In vitro inhibition of Absidia corymbifera 272 growth for 48 hours.; type: functional; conditions: Lichtheimia corymbifera, 48 h; read-out: MIC; how it was run: as §2
[12] = tested on: Trichosporon beigelii; test: Inhibition of Trichosporon beigelli 1188 for 48 hours in vitro.; type: functional; conditions: Trichosporon beigelii, 48 h; read-out: MIC; how it was run: as §4
[13] = tested on: Lichtheimia corymbifera; test: In vitro inhibition of Absidia corymbifera 272 growth for 24 hours.; type: functional; conditions: Lichtheimia corymbifera, 24 h; read-out: MIC; how it was run: as §2
[14] = tested on: Clavispora lusitaniae; test: Inhibition of Candida lusitaniae 2446/I growth for 24 hours in vitro.; type: functional; conditions: Clavispora lusitaniae, 24 h; read-out: MIC; how it was run: as §3
[15] = tested on: Pichia kudriavzevii; test: Inhibition of Candida krusei ATCC 6258 growth for 48 hours in vitro.; type: functional; conditions: Pichia kudriavzevii, ATCC 6258, 48 h; read-out: MIC; how it was run: as §3
[16] = tested on: Pichia kudriavzevii; test: Inhibition of Candida krusei ATCC 6258 growth for 24 hours in vitro.; type: functional; conditions: Pichia kudriavzevii, ATCC 6258, 24 h; read-out: MIC; how it was run: as §3
[17] = tested on: Clavispora lusitaniae; test: Inhibition of Candida lusitaniae 2446/I growth for 48 hours in vitro.; type: functional; conditions: Clavispora lusitaniae, 48 h; read-out: MIC; how it was run: as §3
[18] = tested on: Candida parapsilosis; test: Inhibition of Candida parapsilosis ATCC 22019 growth for 48 hours in vitro.; type: functional; conditions: Lodderomyces parapsilosis, ATCC 22019, 48 h; read-out: MIC; how it was run: as §3
[19] = tested on: Nakaseomyces glabratus; test: Inhibition of Candida glabrata 20/I growth for 24 hours in vitro.; type: functional; conditions: Nakaseomyces glabratus, 24 h; read-out: MIC; how it was run: as §3
[20] = tested on: Candida parapsilosis; test: Inhibition of Candida parapsilosis ATCC 22019 growth for 24 hours in vitro.; type: functional; conditions: Lodderomyces parapsilosis, ATCC 22019, 24 h; read-out: MIC; how it was run: as §3
[21] = tested on: Candida tropicalis; test: Inhibition of Candida tropicalis 156 growth for 48 hours in vitro.; type: functional; conditions: Candida tropicalis, 48 h; read-out: MIC; how it was run: as §3
[22] = tested on: Pichia kudriavzevii; test: Inhibition of Candida krusei E28 growth for 48 hours in vitro.; type: functional; conditions: Pichia kudriavzevii, 48 h; read-out: MIC; how it was run: as §3
[23] = tested on: Candida albicans; test: Inhibition of Candida albicans ATCC 90028 for 48 hours in vitro.; type: functional; conditions: Candida albicans, ATCC 90028, 48 h; read-out: MIC; how it was run: as §3
[24] = tested on: Candida albicans; test: Inhibition of Candida albicans ATCC 90028 for 24 hours in vitro.; type: functional; conditions: Candida albicans, ATCC 90028, 24 h; read-out: MIC; how it was run: as §3

Row | Compound | MIC [1] [µM] | MIC [2] [µM] | MIC [3] [µM] | MIC [4] [µM] | MIC [5] [µM] | MIC [6] [µM] | MIC [7] [µM] | MIC [8] [µM] | MIC [9] [µM] | MIC [10] [µM] | MIC [11] [µM] | MIC [12] [µM] | MIC [13] [µM] | MIC [14] [µM] | MIC [15] [µM] | MIC [16] [µM] | MIC [17] [µM] | MIC [18] [µM] | MIC [19] [µM] | MIC [20] [µM] | other results
1 | O=C1OC(COC(=O)c2ccc(Cl)cc2)C=C1c1cccc(Cl)c1 (stereo unspecified) | 3.91 (≈ 1.42 µg/mL) | 1.95 (≈ 0.708 µg/mL) | 15.6 (≈ 5.68 µg/mL) | 7.81 (≈ 2.84 µg/mL) | 1.95 (≈ 0.708 µg/mL) | 1.95 (≈ 0.708 µg/mL) | 1.95 (≈ 0.708 µg/mL) | 15.6 (≈ 5.68 µg/mL) | 3.91 (≈ 1.42 µg/mL) | 3.91 (≈ 1.42 µg/mL) | 15.6 (≈ 5.68 µg/mL) | 15.6 (≈ 5.68 µg/mL) | 3.91 (≈ 1.42 µg/mL) | 7.81 (≈ 2.84 µg/mL) | 15.6 (≈ 5.68 µg/mL) | 7.81 (≈ 2.84 µg/mL) | 15.6 (≈ 5.68 µg/mL) | 31.2 (≈ 11.3 µg/mL) | 1.95 (≈ 0.708 µg/mL) | 7.81 (≈ 2.84 µg/mL) | MIC [21]: 31.2 µM (≈ 11.3 µg/mL); MIC [22]: 15.6 µM (≈ 5.68 µg/mL); MIC [23]: 7.81 µM (≈ 2.84 µg/mL); MIC [24]: 7.81 µM (≈ 2.84 µg/mL)
2 | OC(Cn1cncn1)(Cn1cncn1)c1ccc(F)cc1F [FLUCONAZOLE] | 16 (≈ 4.9 µg/mL) | > 128 | 0.5 (≈ 0.153 µg/mL) | 1 (≈ 0.306 µg/mL) | 16 (≈ 4.9 µg/mL) | 0.25 (≈ 0.0766 µg/mL) | 8 (≈ 2.45 µg/mL) | 16 (≈ 4.9 µg/mL) | > 128 | 0.5 (≈ 0.153 µg/mL) | > 128 | 2 (≈ 0.613 µg/mL) | > 128 | 1 (≈ 0.306 µg/mL) | 64 (≈ 19.6 µg/mL) | 32 (≈ 9.8 µg/mL) | 1 (≈ 0.306 µg/mL) | 4 (≈ 1.23 µg/mL) | 4 (≈ 1.23 µg/mL) | 2 (≈ 0.613 µg/mL) | MIC [21]: > 128 µM; MIC [22]: 32 µM (≈ 9.8 µg/mL); MIC [23]: 1 µM (≈ 0.306 µg/mL); MIC [24]: 0.25 µM (≈ 0.0766 µg/mL)
3 | O=C1OC(CO)C=C1c1ccc(Br)cc1 (stereo unspecified) | 15.6 (≈ 4.21 µg/mL) | 62.5 (≈ 16.8 µg/mL) | 250 (≈ 67.3 µg/mL) | 125 (≈ 33.6 µg/mL) | 125 (≈ 33.6 µg/mL) | 31.2 (≈ 8.41 µg/mL) | 15.6 (≈ 4.21 µg/mL) | 500 (≈ 135 µg/mL) | 125 (≈ 33.6 µg/mL) | 62.5 (≈ 16.8 µg/mL) | 250 (≈ 67.3 µg/mL) | 500 (≈ 135 µg/mL) | 250 (≈ 67.3 µg/mL) | 250 (≈ 67.3 µg/mL) | 1000 (≈ 269 µg/mL) | 500 (≈ 135 µg/mL) | 250 (≈ 67.3 µg/mL) | 500 (≈ 135 µg/mL) | 125 (≈ 33.6 µg/mL) | 250 (≈ 67.3 µg/mL) | MIC [21]: 500 µM (≈ 135 µg/mL); MIC [22]: 500 µM (≈ 135 µg/mL); MIC [23]: 250 µM (≈ 67.3 µg/mL); MIC [24]: 250 µM (≈ 67.3 µg/mL)
4 | CC(=O)OCC1C=C(c2cccc(Cl)c2)C(=O)O1 (stereo unspecified) | 1.95 (≈ 0.52 µg/mL) | 1.95 (≈ 0.52 µg/mL) | 7.81 (≈ 2.08 µg/mL) | 3.91 (≈ 1.04 µg/mL) | 0.98 (≈ 0.261 µg/mL) | 0.98 (≈ 0.261 µg/mL) | 1.95 (≈ 0.52 µg/mL) | 7.81 (≈ 2.08 µg/mL) | 3.91 (≈ 1.04 µg/mL) | 3.91 (≈ 1.04 µg/mL) | 7.81 (≈ 2.08 µg/mL) | 15.6 (≈ 4.17 µg/mL) | 3.91 (≈ 1.04 µg/mL) | 3.91 (≈ 1.04 µg/mL) | 7.81 (≈ 2.08 µg/mL) | 3.91 (≈ 1.04 µg/mL) | 7.81 (≈ 2.08 µg/mL) | 7.81 (≈ 2.08 µg/mL) | < 0.98 | 7.81 (≈ 2.08 µg/mL) | MIC [21]: 15.6 µM (≈ 4.17 µg/mL); MIC [22]: 7.81 µM (≈ 2.08 µg/mL); MIC [23]: 7.81 µM (≈ 2.08 µg/mL); MIC [24]: 3.91 µM (≈ 1.04 µg/mL)
